How the values were obtained:
Rattus norvegicus [1] = test: Antiinflammatory activity against carrageenan-induced paw edema in orally dosed Wistar rat after 3 hrs relative to control; assay type: functional
In short: (§1)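 Wistar rats of either sex, 100–120 g, fasted 24 h with water available. Compounds were suspended in 1% aqueous CMC and given orally 1 h before 0.1 mL of freshly prepared 1.0% w/v carrageenan was injected subplantar into the right hind paw. Paw volume was measured before and after carrageenan. Change in paw volume is mean ± SD versus vehicle control, by one-way ANOVA with Dunnett's test.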

Rattus norvegicus [2] = test: Antiinflammatory activity against carrageenan-induced paw edema in orally dosed Wistar rat after 2 hrs relative to control; assay type: functional; in short: as §1
Rattus norvegicus [3] = test: Antiinflammatory activity against carrageenan-induced paw edema in orally dosed Wistar rat after 1 hr relative to control; assay type: functional; in short: as §1
Rattus norvegicus [4] = test: Gastric-ulcerogenic effect in Wistar rat at 50 mg/kg, po; assay type: ADME, organism-based; design: dose 50 mg/kg, route oral; conditions: in vivo
In short: (§2)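 Wistar rats of either sex (100–120 g), kept at 25 °C and 50% relative humidity on a 12 h light/dark cycle, fasted 24 h with water ad libitum. Compounds were suspended in 1% aqueous CMC and given orally; controls received vehicle. Ulceration was induced in a stress model with added cold stress. Gastric mucosa was scored, with severity index = treated mean score minus control mean. Ratio of ulcerated animals recorded. Mean ± SEM; one-way ANOVA with Dunnett's test. Tissue examined after H&E staining.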

Rattus norvegicus [5] = test: Induction of gastric ulcer in orally dosed Wistar rat assessed as stomach mucosal damage; assay type: organism-based; conditions: in vivo, po; in short: as §2
Rattus norvegicus [6] = test: Gastric-ulcerogenic effect in Wistar rat at 10 mg/kg, po; assay type: ADME, organism-based; design: dose 10 mg/kg, route oral; conditions: in vivo; in short: as §2
Mus musculus = test: Analgesic activity against acetic acid-induced writhing in Swiss Albino mouse at 10 mg/kg, po after 25 mins relative to control; assay type: functional
In short: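 Mice given compounds orally at 10 mg/kg, suspended in 1% aqueous sodium carboxymethyl cellulose. Vehicle-only controls were run. Acetic acid was used to induce writhing. Writhes were counted over 25 min after treatment and reported as mean ± SEM. Percent inhibition was calculated versus the vehicle control.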

Rattus norvegicus [7] = test: Gastric-ulcerogenic effect in Wistar rat at 30 mg/kg, po; assay type: ADME, organism-based; design: dose 30 mg/kg, route oral; conditions: in vivo; in short: as §2

## Cc1ccc(/C=N/NC(=O)Cc2ccccc2Nc2c(Cl)cccc2Cl)cc1
Rattus norvegicus [1]
  Inhibition: 68.62%
Rattus norvegicus [2]
  Inhibition: 43.09%
Rattus norvegicus [3]
  Inhibition: 20.99%

## O=C(Cc1ccccc1Nc1c(Cl)cccc1Cl)N/N=C/c1ccccc1Cl
Rattus norvegicus [1]
  Inhibition: 60.99%
Rattus norvegicus [2]
  Inhibition: 40.2%
Rattus norvegicus [3]
  Inhibition: 13.54%

## COc1ccc(/C=N/NC(=O)Cc2ccccc2Nc2c(Cl)cccc2Cl)cc1
Rattus norvegicus [1]
  Inhibition: 73.36%
Rattus norvegicus [2]
  Inhibition: 51.88%
Rattus norvegicus [4]
  Activity: Non-toxic
Rattus norvegicus [5]
  Activity: Non-toxic
Rattus norvegicus [6]
  Activity: Non-toxic
Mus musculus
  inhibition in vivo at 10 mg/kg: 53.9%
Rattus norvegicus [7]
  Activity: Non-toxic
Rattus norvegicus [3]
  Inhibition: 27.21%

## COc1cc(/C=N/NC(=O)Cc2ccccc2Nc2c(Cl)cccc2Cl)cc(OC)c1OC
Rattus norvegicus [1]
  Inhibition: 71.93%
Rattus norvegicus [2]
  Inhibition: 50.97%
Rattus norvegicus [3]
  Inhibition: 29.11%

## O=C(CSc1nnc(Cc2ccccc2Nc2c(Cl)cccc2Cl)o1)c1ccc(O)cc1
Rattus norvegicus [1]
  Inhibition: 71.99%
Rattus norvegicus [2]
  Inhibition: 48.91%
Mus musculus
  inhibition in vivo at 10 mg/kg: 68.2%
Rattus norvegicus [3]
  Inhibition: 31.55%

## COc1cccc(C(=O)CSc2nnc(Cc3ccccc3Nc3c(Cl)cccc3Cl)o2)c1
Rattus norvegicus [1]
  Inhibition: 74.23%
Rattus norvegicus [2]
  Inhibition: 52.09%
Rattus norvegicus [4]
  Activity: Non-toxic
Rattus norvegicus [5]
  Activity: Non-toxic
Rattus norvegicus [6]
  Activity: Non-toxic
Mus musculus
  inhibition in vivo at 10 mg/kg: 66.9%
Rattus norvegicus [7]
  Activity: Non-toxic
Rattus norvegicus [3]
  Inhibition: 23.8%

## O=C(Cc1ccccc1Nc1c(Cl)cccc1Cl)N/N=C/c1ccc(Br)cc1
Rattus norvegicus [1]
  Inhibition: 80.07%
Rattus norvegicus [2]
  Inhibition: 51.72%
Rattus norvegicus [4]
  Activity: Non-toxic
Rattus norvegicus [5]
  Activity: Non-toxic
Rattus norvegicus [6]
  Activity: Non-toxic
Mus musculus
  inhibition in vivo at 10 mg/kg: 68.7%
Rattus norvegicus [7]
  Activity: Non-toxic
Rattus norvegicus [3]
  Inhibition: 30.53%

## O=C(CSc1nnc(Cc2ccccc2Nc2c(Cl)cccc2Cl)o1)c1ccc([N+](=O)[O-])cc1
Rattus norvegicus [1]
  Inhibition: 67.19%
Rattus norvegicus [2]
  Inhibition: 45.64%
Rattus norvegicus [3]
  Inhibition: 20.99%

## O=C(Cc1ccccc1Nc1c(Cl)cccc1Cl)N/N=C/c1ccccc1O
Rattus norvegicus [1]
  Inhibition: 72.88%
Rattus norvegicus [2]
  Inhibition: 46.96%
Rattus norvegicus [4]
  Activity: Non-toxic
Rattus norvegicus [5]
  Activity: Non-toxic
Rattus norvegicus [6]
  Activity: Non-toxic
Mus musculus
  inhibition in vivo at 10 mg/kg: 60.5%
Rattus norvegicus [7]
  Activity: Non-toxic
Rattus norvegicus [3]
  Inhibition: 31.38%

## O=C(Cc1ccccc1Nc1c(Cl)cccc1Cl)N/N=C/C=C/c1ccccc1
Rattus norvegicus [1]
  Inhibition: 72.76%
Rattus norvegicus [2]
  Inhibition: 48.81%
Mus musculus
  inhibition in vivo at 10 mg/kg: 45.3%
Rattus norvegicus [3]
  Inhibition: 32.28%

## O=C(CSc1nnc(Cc2ccccc2Nc2c(Cl)cccc2Cl)o1)c1cccc(O)c1
Rattus norvegicus [1]
  Inhibition: 69.89%
Rattus norvegicus [2]
  Inhibition: 44.53%
Rattus norvegicus [3]
  Inhibition: 17.94%

## O=C(CSc1nnc(Cc2ccccc2Nc2c(Cl)cccc2Cl)o1)c1cccc([N+](=O)[O-])c1
Rattus norvegicus [1]
  Inhibition: 60.39%
Rattus norvegicus [2]
  Inhibition: 49.47%
Rattus norvegicus [3]
  Inhibition: 28.34%

## O=C(CSc1nnc(Cc2ccccc2Nc2c(Cl)cccc2Cl)o1)c1ccc(Br)cc1
Rattus norvegicus [1]
  Inhibition: 71.05%
Rattus norvegicus [2]
  Inhibition: 45.16%
Mus musculus
  inhibition in vivo at 10 mg/kg: 55%
Rattus norvegicus [3]
  Inhibition: 26.02%

## O=C(Cc1ccccc1Nc1c(Cl)cccc1Cl)N/N=C/c1ccc(F)cc1
Rattus norvegicus [1]
  Inhibition: 60.34%
Rattus norvegicus [2]
  Inhibition: 41.35%
Rattus norvegicus [3]
  Inhibition: 16.64%

## COc1ccc(C(=O)CSc2nnc(Cc3ccccc3Nc3c(Cl)cccc3Cl)o2)cc1OC
Rattus norvegicus [1]
  Inhibition: 72.63%
Rattus norvegicus [2]
  Inhibition: 48.63%
Rattus norvegicus [4]
  Activity: Non-toxic
Rattus norvegicus [5]
  Activity: Non-toxic
Rattus norvegicus [6]
  Activity: Non-toxic
Mus musculus
  inhibition in vivo at 10 mg/kg: 51.4%
Rattus norvegicus [7]
  Activity: Non-toxic
Rattus norvegicus [3]
  Inhibition: 23.43%

## CN(C)c1ccc(/C=N/NC(=O)Cc2ccccc2Nc2c(Cl)cccc2Cl)cc1
Rattus norvegicus [1]
  Inhibition: 69.39%
Rattus norvegicus [2]
  Inhibition: 48.75%
Rattus norvegicus [3]
  Inhibition: 28.2%

## O=C(Cc1ccccc1Nc1c(Cl)cccc1Cl)N/N=C/c1cccc([N+](=O)[O-])c1
Rattus norvegicus [1]
  Inhibition: 69.79%
Rattus norvegicus [2]
  Inhibition: 47.02%
Rattus norvegicus [3]
  Inhibition: 20.87%

## O=C(Cc1ccccc1Nc1c(Cl)cccc1Cl)N/N=C/c1ccc(O)cc1
Rattus norvegicus [1]
  Inhibition: 70.94%
Rattus norvegicus [2]
  Inhibition: 38.14%
Rattus norvegicus [3]
  Inhibition: 16.28%

## O=C(CSc1nnc(Cc2ccccc2Nc2c(Cl)cccc2Cl)o1)c1ccc(Cl)c(Cl)c1
Rattus norvegicus [1]
  Inhibition: 60.39%
Rattus norvegicus [2]
  Inhibition: 52.26%
Rattus norvegicus [3]
  Inhibition: 30.46%

## O=C([O-])Cc1ccccc1Nc1c(Cl)cccc1Cl.[Na+] [DICLOFENAC SODIUM]
Rattus norvegicus [1]
  Inhibition: 71.3%
Rattus norvegicus [2]
  Inhibition: 48.99%
Rattus norvegicus [6]
  UI: 1.8
Mus musculus
  inhibition in vivo at 10 mg/kg: 64.7%
Rattus norvegicus [7]
  UI: 2.1
Rattus norvegicus [3]
  Inhibition: 28.69%

Reference: ChEMBL document CHEMBL1143990, “Design, synthesis and evaluation of antiinflammatory, analgesic and ulcerogenicity studies of novel S-substituted phenacyl-1,3,4-oxadiazole-2-thiol and Schiff bases of diclofenac acid as nonulcerogenic derivatives” (Bioorg Med Chem, 2008)
